Measured values as given in ChEMBL document CHEMBL5390255, “Expanding the squaramide library as mycobacterial ATP synthase inhibitors: Innovative synthetic pathway and biological evaluation” (Bioorg Med Chem, 2023).
Converted amounts (≈) assume the structure as drawn. The source made the active and inactive calls. No cut-off for these calls is given here.

Experiments:
[1] = Octanol/water partition coefficient log P of the compound; assay type: physicochemical
Outline: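 Calculated by Chemaxon as log n-octanol/water partition coefficient, not measured.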

[2] = tested on: Mycobacterium tuberculosis; test: Antibacterial activity against Mycobacterium tuberculosis H37Ra assessed as bacterial growth inhibition incubated for 7 days by broth microdilution method; assay type: functional; settings: time 7 day
Outline: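 H37Ra-Lux luminescent broth microdilution. Cultures in 7H9/OADC/tyloxapol/glycerol at 1x10⁴ RLU/well. 2-fold nine-point dilution from final 100 µM, DMSO ≤0.5%, in triplicate, with bedaquiline reference. Incubated 7 days at 37 °C; luminescence read after n-decanal injection. MIC90 from variable-slope four-parameter nonlinear regression.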

[3] = Cytotoxicity against mouse RAW264.7 cells assessed as reduction of cell viability incubated for 72 hrs by Cell Titer-Glo assay; assay type: toxicity, cell-based
[4] = tested on: Mycobacterium tuberculosis; test: Antibacterial activity against Mycobacterium tuberculosis H37Rv assessed as bacterial growth inhibition by resazurin staining based broth micro-dilution assay; assay type: functional
[5] = tested on: Mycobacterium tuberculosis; test: Bactericidal activity against Mycobacterium tuberculosis H37Ra assessed as bacterial growth inhibition incubated for 3 to 4 weeks by broth microdilution method; assay type: functional; settings: time 3-4 weeks
Outline: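 MBC: same H37Ra-Lux microdilution setup as the MIC assay. At 14 days, 2 µL per condition spotted on 7H11 agar in triplicate, and wells at and one step above MIC fully plated. Colonies counted after 3–4 weeks at 37 °C. MBC is the lowest concentration giving >99% kill.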

[6] = tested on: Mycobacterium tuberculosis; test: Anti-mycobacterial activity against Mycobacterium tuberculosis H37Ra infected in mouse RAW264.7 cells at 0.5 to 2 times MIC measured after 24 hrs by time-kill kinetic assay; assay type: functional, organism-based
Outline: (§1)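 RAW 264.7 macrophages infected with H37Ra-Lux at MOI 10 for 4 h in DMEM with 5% iFBS. Extracellular bacteria were removed with 200 µg/ml amikacin for 1 h, and cells reseeded at 5x10⁴/well. […] Cells were PBS-washed, lysed in 0.1% Triton X-100, and luminescence read with n-decanal at 24, 48 and 72 h.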

[7] = tested on: Mycobacterium tuberculosis; test: Anti-mycobacterial activity against Mycobacterium tuberculosis H37Ra infected in mouse RAW264.7 cells at 0.5 to 2 times MIC measured after 72 hrs by time-kill kinetic assay; assay type: functional, organism-based; outline: as §1
[8] = tested on: Mycobacterium tuberculosis; test: Synergistic antibacterial activity against Mycobacterium tuberculosis H37Ra assessed as fractional inhibitory concentration index at 2 times MIC measured after 7 days in presence of clofazimine by checkerboard microdilution assay; assay type: functional; settings: time 7 day
Outline: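 Checkerboard with H37Ra-Lux, in triplicate. Squaramide 2-fold dilutions from 2x MIC across columns; clofazimine 2-fold dilutions from 2x MIC down rows. Luminescence read at 7 days. FICI calculated as A/MIC A + B/MIC B.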

[9] = Stability of compound; assay type: physicochemical
[10] = tested on: Mycobacterium tuberculosis; test: Antibacterial activity against wild type Mycobacterium tuberculosis H37Ra incubated for 7 days by resazurin staining based microtiter assay; assay type: functional; settings: 168 h, time 7 day
Outline: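 Resazurin microtiter assay on H37Ra atpB K179N mutants and wild type, using exponential cultures diluted to OD 0.02. 3-fold serial dilution from 10 µM (0.002–10 µM), in triplicate. After 7 days, 0.02% resazurin added for 24 h, then fluorescence read (ex 530/em 590 nm). MIC taken from four-parameter variable-slope nonlinear regression.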

ATP synthase = test: Inhibition of Mycobacterium tuberculosis H37Rv ATP synthase by luminometer analysis; assay type: protein-complex assay
[11] = Selectivity index, ratio of MIC for antibacterial activity against Mycobacterium tuberculosis H37Rv to the IC50 for inhibition of Mycobacterium tuberculosis H37Rv ATP synthase; assay type: toxicity
[12] = tested on: Mycobacterium tuberculosis; test: Anti-mycobacterial activity against Mycobacterium tuberculosis H37Ra infected in mouse RAW264.7 cells at 0.5 times MIC measured after 24 hrs by time-kill kinetic assay; assay type: functional, organism-based; outline: as §1
[13] = tested on: Mycobacterium tuberculosis; test: Anti-mycobacterial activity against Mycobacterium tuberculosis H37Ra.mScarlet+ infected in mouse RAW264.7 cells assessed as reduction in bacterial load at 4 uM incubated for 72 hrs by 488-I Phalloidin/DAPI staining based microscopic analysis relative to control; assay type: functional; parameters: scale not given: the % may be the effect or the level left
Outline: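 RAW 264.7 cells infected with H37Ra.mScarlet⁺, seeded on coverslips at 5x10⁵ cells/ml, and treated with compound at 0.5% final DMSO; infected cells with 0.5% DMSO as control. At 72 h cells were PBS-washed and fixed in 4% paraformaldehyde. Actin stained with phalloidin 488 (1:1000, 15 min) and nuclei with 1 µg/ml DAPI (5 min). Imaged by fluorescence microscopy at 63x.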

[14] = Mycobacterium tuberculosis, H37Ra, 168 h, read-out: MIC
[15] = Mycobacterium tuberculosis, H37Ra, read-out: MBC

Structure (SMILES)	logP [1]	MIC [2, 14]	CC50 at 72 h [3]	further results
O=c1c(NCc2ccccn2)c(N2CCCCC2)c1=O	1.18	> 64 µM	> 64 µM	
O=c1c(NCc2ccccn2)c(Nc2ccccc2)c1=O	1.58	15.1 µM (≈ 4.23 µg/mL)	> 64 µM	
O=c1c(NCc2ccccn2)c(Nc2nc3ccc(Cl)cc3o2)c1=O	2.22	> 64 µM	> 64 µM	
CCCCCCNc1c(NCc2ccccn2)c(=O)c1=O	2.16	> 64 µM	> 64 µM	
COc1ccc(/C=C2/S/C(=N/N=C/c3ccccc3O)NC2=O)cc1				MIC90 ([4]; Mycobacterium tuberculosis, H37Rv): 0.5 µg/mL (≈ 1.41 µM)
COc1ccc(-c2c(NCc3ccccn3)c(=O)c2=O)cc1	2.18	6.59 µM (≈ 1.94 µg/mL)	> 64 µM	MBC [5, 15]: 8 µM (≈ 2.35 µg/mL); Activity [6]: inactive; Activity [7]: inactive; fractional inhibitory concentration index (FICI) [8]: 0.63
O=c1c(NCc2ccccn2)c(Nc2nc3ccccc3o2)c1=O	1.61	> 64 µM	> 64 µM	
O=c1c(NCCCBr)c(NCc2ccccn2)c1=O	0.85	> 64 µM	> 64 µM	
O=c1c(NCc2ccccn2)c(Nc2nc3cc(Cl)ccc3o2)c1=O	2.22	> 64 µM	> 64 µM	
CCCNc1c(NCc2ccccn2)c(=O)c1=O	0.82	> 64 µM	> 64 µM	
O=c1c(NCc2ccccn2)c(-c2ccc(C3CCCCC3)cc2)c1=O	4.45	> 64 µM	> 64 µM	
O=c1c(NCc2ccccn2)c(N2CCN(c3ccccc3)CC2)c1=O	2.06	> 64 µM	26.2 µM	
Cc1ccc2nc(Nc3c(NCc4ccccn4)c(=O)c3=O)oc2c1	2.13	> 64 µM	> 64 µM	
O=c1c(NCc2ccccn2)c(N2CCC(c3ccccc3)CC2)c1=O	2.6	> 64 µM	7.47 µM	
O=c1c(NCc2ccccn2)c(NC2CCCCCCC2)c1=O	2.63	> 64 µM	> 64 µM	
O=c1c(NCc2ccccn2)c(-c2ccc(N3CCSCC3)cc2)c1=O	2.8	0.9 µM (≈ 0.329 µg/mL)	> 64 µM	MBC [5, 15]: 1.2 µM (≈ 0.439 µg/mL); Activity [7]: inactive; fractional inhibitory concentration index (FICI) [8]: 0.48; Stability [9]: Unstable

Structure (SMILES)	logP [1]	MIC [2, 14]	CC50 at 72 h [3]	further results
O=c1c(NCc2ccccn2)c(Nc2nc3cc([N+](=O)[O-])ccc3o2)c1=O	1.55	> 64 µM	> 64 µM	
O=c1c(NCc2ccccn2)c(Nc2cc(C3CC3)n[nH]2)c1=O	0.89	> 64 µM	> 64 µM	
O=c1c(NCc2ccccn2)c(-c2ccc(C3CCNCC3)cc2)c1=O	2.44	> 64 µM	> 64 µM	
COc1nc2ccc(Br)cc2cc1[C@@H](c1ccccc1)[C@@](O)(CCN(C)C)c1cccc2ccccc12 [BEDAQUILINE]		0.05 µM (≈ 0.0278 µg/mL)		MBC [5, 15]: 0.03 µM (≈ 0.0167 µg/mL); MIC [10]: 0.1 µM (≈ 0.0556 µg/mL)
CC/C(=C(\c1ccccc1)c1ccc(OCCN(C)C)cc1)c1ccccc1 [TAMOXIFEN]			5.03 µM	
O=c1c(NCc2ccccn2)c(-c2ccc(N3CCNCC3)cc2)c1=O	1.91	19.9 µM (≈ 6.93 µg/mL)	> 64 µM	MBC [5, 15]: 64 µM (≈ 22.3 µg/mL)
C#CCNc1c(NCc2ccccn2)c(=O)c1=O	0.17	> 64 µM	> 64 µM	
O=c1c(NCc2ccccn2)c(-c2ccc(N3CCOCC3)cc2)c1=O			> 64 µM	MIC [4]: 0.5 µM (≈ 0.175 µg/mL); IC50 (ATP synthase): 0.03 µM; Selectivity Index [11]: > 1000; MIC [2]: 0.77 µM (≈ 0.269 µg/mL); MBC [5]: 0.4 µM (≈ 0.14 µg/mL); Activity [7]: inactive; fractional inhibitory concentration index (FICI) [8]: 0.37
O=c1c(NCc2ccccn2)c(Nc2nc3ccc([N+](=O)[O-])cc3o2)c1=O	1.55	> 64 µM	> 64 µM	
O=c1c(NCc2ccccn2)c(-c2ccc(F)cc2)c1=O	2.48	14.9 µM (≈ 4.21 µg/mL)	> 64 µM	MBC [5, 15]: > 100 µM
O=c1c(NCc2ccccn2)c(N2CCOCC2)c1=O	0.11	> 64 µM	> 64 µM	
O=c1c(NCc2ccccc2)c(NCc2ccccn2)c1=O	1.67	> 64 µM	> 64 µM	
O=c1c(NCc2ccccn2)c(-c2ccc(N3CCCCC3)cc2)c1=O	3.29	2.56 µM (≈ 0.889 µg/mL)	> 64 µM	MBC [5, 15]: 1.2 µM (≈ 0.417 µg/mL); Activity [7]: inactive; Activity [12]: Active; Activity [13]: 80%; fractional inhibitory concentration index (FICI) [8]: 0.29
O=c1c(NCc2ccccn2)c(N2CCNCC2)c1=O	-0.21	> 64 µM	> 64 µM	
O=c1c(NCc2ccccn2)c(NC2CCCCC2)c1=O	1.74	> 64 µM	> 64 µM	
Cc1ccc2oc(Nc3c(NCc4ccccn4)c(=O)c3=O)nc2c1	2.13	> 64 µM	> 64 µM	
